S1P3 antag: blocks the human S1P3 receptor. Q99500. CHO S1P3 NFAT-BLA reporter, FRET fluorescence, antagonist mode. inhibition, % at 4.98 µM. 170,000 compounds, 0.27% hits. AID 485;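 active means inhibition above the plate cutoff, the mean inhibition of test wells on that plate plus 3 SD, cut at about 28% in these data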;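 further: cells challenged with S1P at its EC80 of 0.8 µM; blue over green emission ratio from cleaved BLA substrate after 4 h stimulation; 0% = S1P-stimulated wells and 100% = unstimulated DMSO-only wells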
Target sequence (Q99500 whole entry, looked up): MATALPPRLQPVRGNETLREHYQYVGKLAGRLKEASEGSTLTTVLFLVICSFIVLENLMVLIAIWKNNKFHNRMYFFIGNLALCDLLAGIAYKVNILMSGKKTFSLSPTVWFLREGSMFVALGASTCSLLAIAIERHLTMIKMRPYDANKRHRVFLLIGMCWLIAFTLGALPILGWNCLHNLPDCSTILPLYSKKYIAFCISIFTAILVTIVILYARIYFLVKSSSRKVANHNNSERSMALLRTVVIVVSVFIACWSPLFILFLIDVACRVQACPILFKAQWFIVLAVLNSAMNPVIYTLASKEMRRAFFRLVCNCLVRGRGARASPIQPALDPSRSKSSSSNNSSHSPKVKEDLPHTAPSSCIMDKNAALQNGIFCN
CHOP inhibitor: CHOP inhibition in unfolded protein response. CHO-K1 CHOP-promoter luciferase, tunicamycin-induced, 15-18 h. inhibition, % at 10 µM. 220,000 compounds, 3.8% hits;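 active means compounds that reduced the stress-induced luciferase reporter signal by more than about 70% of percent inhibition, limit read from the data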;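 further: 0% = tunicamycin plus vehicle and 100% = wells without tunicamycin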
Hsp70 activator: Hsp70 transcriptional activation, primary screen. HeLa Hsp70 promoter luciferase reporter, luminescence; scaled: vehicle 0, proteasome-inhibitor control 100%. AID 1203. activation, % at 10 µM. 200,000 compounds, 0.04% hits;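 active means activation above the mean across all tested compounds plus 3 SD, cutoff set per campaign, cut at about 5.5% in these data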;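 further: 100% = MG132 at 30 µM as the positive control and 0% = DMSO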
MDM2 E3 inh: inhibitors of human Mdm2 E3 ubiquitin ligase; cell-based MDM2 ubiquitination luciferase reporter, 2 h; 0 = plate control, 100 = twice control, blank-subtracted; 210,000 compounds, 0.11% hits; Q00987; AID 1230; signal enhancement, % at 5 µM;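 active means signal enhancement of 30% or more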;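 further: luminescence tracks abundance of the self-degrading MDM2-luciferase fusion protein; higher signal means inhibition of MDM2 E3 ligase activity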
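System: stable MDM2–luciferase fusion reporter cells / Input: 2000 cells seeded into each well / Schedule: 4 h settle plus 2 h compound, 37 °C / Compound: single-point 5 µM / Buffer or medium: cells held in DMEM / Benchmarks: control and blank well means / Evaluation: percent signal gain over controls, blank-subtracted / Measured by: luciferase luminescence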
* hit, by the source's call; . = not tested or not shown; ! = not active in a repeat. Rows were chosen to be rich in hits. Some 4% of all compounds tested hit in one or more screens of this group.

SMILES | S1P3 antag | CHOP inhibitor | Hsp70 activator | MDM2 E3 inh
O=C(Cc1cccs1)Nc1ccon1 | 94.2* | 13.4 | -0.4 | -6.2
CC(C)(C)c1ccc(C(=O)N2CCN(c3nc4ccccc4o3)CC2)cc1 | . | 63.2 | -0.1 | -4.7
Cc1cccc(N2CCN(C(=O)Cn3sc4nc(C)cc(C)c4c3=O)CC2C)c1 (stereo unspecified) | -24.5 | 99.0* | 0.1 | -3.3
Cc1ccc([N+](=O)[O-])c(OCCCN2C(=O)NC(C)(C)C2=O)c1 | -9.0 | 1.6 | -0.2 | .
O=C1c2ccccc2-c2n[nH]c(=O)c3ccc(N4CCCCC4)c1c23 | 3.5 | 78.7* | 0.2 | -9.5
O=C(CSc1nnc2ccccn12)Nc1cccc(-c2nc3ccccc3s2)c1 | -2.3 | 93.2* | -0.1 | -8.0
COC(=O)c1cccc(NC(=O)CN2CCOCC2)c1 | -15.9 | 71.7* | -0.2 | 1.8
O=C(CC1NC(=O)NC1=O)Nc1ccc(Cl)cc1 (stereo unspecified) | . | 74.6* | -0.3 | -14.3
CCOC(=O)CN1C(=O)SC(CC(=O)Nc2nccs2)C1=O (stereo unspecified) | . | 4.2 | -0.3 | -13.3
C=CCC1(/C=N/O)CCOC(C)(C)C1 (stereo unspecified) | -9.0 | -14.2 | . | -1.1
Cc1cc(Cl)c(S(=O)(=O)N2CCN(c3ccccn3)CC2)cc1OCC(=O)NC1CCCCC1 | 8.4 | 22.1 | . | 2.2
C=C(C)C1CC=C(C)/C(=N/NC(=O)COc2ccc(Cl)cc2)C1 (stereo unspecified) | 9.4 | 86.0* | 0.0 | -4.0
CCCC(=O)NC(=S)Nc1cccc(Cl)c1N1CCCC1 | 2.3 | 81.2* | 0.0 | -12.3
NS(=O)(=O)c1ccc(NNC(=O)c2sccc2Cl)cc1 | 10.7 | 13.6 | . | -8.7
COc1ccc(-c2cc(CNS(=O)(=O)c3ccccc3)on2)cc1 | 3.9 | 6.8 | 0.1 | -10.7
CCC(=O)N1CCN(c2ccc(NC(=S)NC(=O)COc3ccccc3)cc2)CC1 | -2.2 | 25.2 | -0.1 | -6.2
CC(NC(=O)CCNC(=O)c1ccccc1Cl)C1CC2CCC1C2 (stereo unspecified) | -7.5 | 20.7 | -0.2 | -15.9
O=C1C2CC=C(Cl)CC2C(=O)N1CCC[n+]1cccc2ccccc21 (stereo unspecified) | -0.1 | 1.9 | -0.2 | -7.9
O=C(O)c1cc(N/N=C/c2ccc3c(c2)OCO3)ccc1Cl | -8.3 | 1.5 | 0.2 | -25.4
Oc1ccc(N=Nc2ccc3c(c2)OCCO3)c2ncccc12 | -7.6 | 56.7 | . | -15.6
Cc1cc(NC(=O)C2C3C(=O)N(CCC(C)C)C(C(=O)NCc4ccccc4)C34C=CC2(C)O4)no1 (stereo unspecified) | -30.4 | 2.0 | 0.0 | -8.5
CC1CCN(S(=O)(=O)c2ccc(Cl)cc2Br)CC1 | 13.8 | 78.1* | 0.0 | 1.0
CN(C)c1ccc(C=Nc2ccccc2C(N)=O)cc1 | 26.3 | -17.5 | 0.1 | -78.1
COc1ccc(OC(=O)COc2ccc(C)cc2)cc1 | 8.8 | 22.3 | -0.2 | -4.0
CC(=O)N1CCC(C(=O)c2ccc(Cl)cc2)CC1 | . | 89.4* | -0.4 | 5.3
SMILES | S1P3 antag | CHOP inhibitor | Hsp70 activator | MDM2 E3 inh
Cc1ccc(/C=C2\SC(=S)N(CC(=O)Nc3cccnc3)C2=O)cc1 | -2.2 | 86.2* | 0.1 | -3.8
O=c1[nH]c(CN2CCc3ccccc3C2)nc2ccccc12 | 32.7 | -1.3 | -0.2 | -12.0
COc1ccccc1-c1c(C)nn2c(N3CCCCCC3)cc(C)nc12 | 4.3 | 89.9* | -0.2 | -16.7
CCc1ccc(C2CC(c3ccco3)=NN2S(C)(=O)=O)cc1 (stereo unspecified) | . | 72.7* | 0.2 | -52.3
c1ccc(-c2ccc(-c3nc(-c4ccccn4)no3)cc2)cc1 | . | 105.2* | -0.8 | -17.1
Cc1ccc(OCc2nnc(SCC(=O)Nc3nccs3)n2-c2ccccc2)cc1C | . | 75.2* | -0.2 | -13.1
CCC(C(=O)Nc1nnc(-c2ccco2)s1)c1ccccc1 (stereo unspecified) | -5.5 | 74.7* | 0.1 | -11.1
CCc1c(O)nc(SCC(=O)Nc2ccc(OC)cc2)n(C2CCCCC2)c1=O | -4.9 | 77.2* | 0.2 | -12.3
Nc1c(Cl)ncnc1N/N=C/c1ccc2ccccc2n1 | 24.1 | 65.3 | 0.0 | 41.2*
Cn1c(CSCc2ccc(Cl)cc2)nnc1SCC(=O)Nc1nccs1 | . | 32.7 | -0.1 | -17.2
CCCn1c(SCC(=O)Nc2nnc(CC)s2)nc2c1c(=O)n(C)c(=O)n2C | 43.0 | . | . | .
O=C(CCCc1nc2ccccc2s1)NC(c1ccccc1)c1ccccc1 | -16.1 | 44.9 | -0.1 | -10.1
CSc1nc(-c2ccc(Cl)cc2)nn1S(=O)(=O)c1ccc(Cl)cc1 | . | 72.0* | 1.0 | 1.5
COc1ccc(/C(C)=N/OC/C(O)=C(\C#N)c2nc3ccccc3[nH]2)cc1OC | 4.7 | 39.1 | 0.2 | -11.1
OCC1(Cc2ccccc2)CCN(Cc2cnc(-c3ccc(Cl)cc3)nc2)CC1 | 6.2 | 73.1* | -0.2 | -9.9
Cc1cc(C)n(C(=O)CCCn2cc([N+](=O)[O-])cn2)n1 | -10.2 | 6.6 | -0.2 | -1.3
CCOC(=O)C1CCN(C(=O)N(CC)CC)CC1 | -18.5 | 16.7 | 0.0 | -6.5
CN(C)c1ccc(/C=N/N=C/c2ccccc2O)cc1 | 2.0 | 80.6* | -0.3 | -53.3
O=C(COc1ccc(Br)cc1Cl)NC1CCCCC1 | 11.3 | 70.9* | 0.1 | -3.4
C/C(=N\NC(=O)COc1ccc(C(C)(C)C)cc1)c1ccc(OC(F)F)cc1 | -2.7 | 93.7* | -0.3 | 3.1
O=c1c2ccccc2sn1-c1nccs1 | -18.2 | 93.8* | -0.2 | -10.8
CCOC(=O)C1(Cc2ccc(Cl)cc2)CCN(C(=O)c2cscn2)CC1 | 5.4 | 18.4 | -0.1 | 11.5
COc1ccc([N+](=O)[O-])c(S(=O)(=O)c2ccccc2)n1 | -9.9 | 106.5* | . | -10.1
O=C(CSc1ccc(-c2ccco2)nn1)NC1CCCC1 | -14.2 | 38.9 | -0.4 | 32.5*
CC1=C(C)C(=O)C(CCCCC#CCCCC#CCO)=C(C)C1=O | 0.6 | 73.3*! | -0.3 | .
SMILES | S1P3 antag | CHOP inhibitor | Hsp70 activator | MDM2 E3 inh
CC(C)CC1(C)NC(=O)N(CC(=O)Nc2ccc3c(c2)CCC3)C1=O (stereo unspecified) | 0.6 | 13.3 | 0.1 | -7.2
Cc1sc2ncnc(SCC(=O)NCC(C)C)c2c1C | . | 18.8 | -0.1 | .
Cc1[nH]c2ccccc2c1N=Nc1ccc(F)cc1 | 9.2 | 90.0* | 0.1 | -9.0
O=C(CN(c1ccc(Cl)c(C(F)(F)F)c1)S(=O)(=O)c1ccccc1)N/N=C/c1cccc2c1OCCO2 | . | 73.3* | -0.1 | -9.3
CCOC(=O)C(=CNc1ccc2c(c1)nnn2-c1ccc(Cl)cc1)C(=O)OCC | 6.5 | 78.8* | 0.0 | -1.9
Cc1ccc(NC(=O)c2cncc(Br)c2)cc1S(=O)(=O)N(C)C | -5.2 | 26.3 | -0.1 | -16.4

Screening results as filed in PubChem.
